# Compound activity: PubChem, several laboratories
# Apaf-1 inh – inhibitors of human Apaf-1 apoptosome, primary screen, biochemical, DEVD-Rh110 fluorescence, uHTS; Apoptotic protease-activating factor 1 (Homo sapiens), O14727; inhibition, % at 20 µM; AID 489030, 2010; reconstituted apoptosome caspase-3 activity; 0.71% of 330,000 active; active means inhibition of at least 40% at 20 µM;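 further: plate controls were DMSO wells for no effect and DEVD-CHO caspase inhibitor wells for full effect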
#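 detection = Rh110 fluorescence intensity | test system = biochemical Apaf-1 apoptosome reconstitution | also added = cytochrome c and DEVD-Rh110 substrate | schedule = 30 min plus 50 min, RT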
# ZTA counter – ZTA (EBV) inhibition in EBNA-1 counter-screen | P03206 | ZTA-DNA binding, fluorescence polarization | inhibition, % at 11 µM | 0.15% of 320,000 active | AID 2234; in the data active means inhibition above about 33%
# Target sequence (P03206 whole entry, looked up): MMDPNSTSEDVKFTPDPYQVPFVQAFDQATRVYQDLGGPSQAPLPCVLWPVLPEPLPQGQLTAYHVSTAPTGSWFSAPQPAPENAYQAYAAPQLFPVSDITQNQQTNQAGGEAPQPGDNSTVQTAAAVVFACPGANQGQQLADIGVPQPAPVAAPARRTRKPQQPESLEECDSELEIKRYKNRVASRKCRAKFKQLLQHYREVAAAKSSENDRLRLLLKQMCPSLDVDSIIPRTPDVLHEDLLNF
# UBC13 polyUb – UBC13 polyubiquitin chain formation inhibitors, primary screen, biochemical, TR-FRET, uHTS; Ubiquitin-conjugating enzyme E2 N (Homo sapiens), P61088; inhibition, % at 20 µM; 0.47% of 330,000 active; AID 485273, 2010; in the data active means inhibition above about 45%, passing the limit was not always enough
# Target sequence (P61088 whole entry, looked up): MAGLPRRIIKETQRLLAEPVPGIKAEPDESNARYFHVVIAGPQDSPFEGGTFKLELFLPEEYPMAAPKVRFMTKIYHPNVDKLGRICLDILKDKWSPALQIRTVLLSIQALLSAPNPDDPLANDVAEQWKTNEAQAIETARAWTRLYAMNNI
# PfG6PD inh – PfG6PD enzyme inhibitors, primary screen, biochemical, fluorescence intensity, uHTS; glucose-6-phosphate dehydrogenase-6-phosphogluconolactonase (Plasmodium falciparum 3D7); PfGluPho enzyme, NADPH resazurin-diaphorase fluorescence; inhibition, % at 20 µM; 0.78% of 350,000 active; AID 504690, 2011;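 active means inhibition reaching at least a set limit at 20 µM in the primary screen, cut at about 59% in these data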;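 further: 0% = DMSO wells with substrate and 100% = DMSO wells lacking glucose-6-phosphate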
# M18AAP inhibitor – PfM18AAP inhibitors, malaria aminopeptidase, primary screen, biochemical, QFRET, recombinant enzyme | M18 aspartyl aminopeptidase (Plasmodium falciparum 3D7) | H-Glu-NHMec fluorogenic cleavage | inhibition, % at 7.35 µM | 1.2% of 290,000 active | AID 1822, 2009;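 active means inhibition above the campaign mean inhibition over all tested compounds plus 3 SD, cut at about 28% in these data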;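 further: 0% = plate median of test compound wells and 100% = 2 mM ZnCl2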
# EBNA-1 inhibitor – EBNA-1 DNA-binding inhibitors, primary screen, biochemical, fluorescence polarization. inhibition, % at 14.8 µM. 0.34% of 300,000 active. AID 1950, 2009; in the data active means inhibition above about 28%
# Zta DNA confirm – EBV Zta binding to ZRE DNA, inhibitors, confirmation, biochemical, fluorescence polarization, triplicate; inhibition, % at 11.1 µM; 30% of 320 active; shares compounds with ZTA counter;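 active means mean inhibition across triplicate runs above the hit threshold derived for the original primary screen, cut at about 33% in these data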;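 further: 0% = Zta with DMSO and 100% = wells lacking Zta protein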
# EBNA1 counter – EBNA-1 DNA-binding inhibition, counter-screen for ZTA inhibitor project, biochemical, fluorescence polarization. 320 tested, under 10 active. inhibition, % at 14.8 µM. AID 2362, 2010. shares compounds with ZTA counter
# Casp3 UBC13 ctr – CASP3 inhibitor validation, counterassay for project on UBE2N polyubiquitination blockers, biochemical, one dose; shares compounds with UBC13 polyUb; Recombinant caspase-3, Caspase-Glo 3/7 luminescence, 60 min; inhibition, % at 20 µM; 4% of 1,400 active; AID 488856, 2010;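 active means mean inhibition across replicates above about 26%, limit read from the data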;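 further: plate controls were DMSO with caspase-3 for no effect and DMSO wells lacking enzyme for full effect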
# Target sequence (P42574 whole entry, looked up): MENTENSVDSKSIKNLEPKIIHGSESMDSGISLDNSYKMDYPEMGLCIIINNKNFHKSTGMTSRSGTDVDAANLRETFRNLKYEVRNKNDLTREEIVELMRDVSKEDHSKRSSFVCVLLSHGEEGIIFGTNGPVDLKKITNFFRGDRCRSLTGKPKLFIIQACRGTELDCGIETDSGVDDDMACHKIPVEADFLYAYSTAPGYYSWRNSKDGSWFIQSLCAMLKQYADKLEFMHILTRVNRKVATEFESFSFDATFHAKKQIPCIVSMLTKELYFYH
# UBC13 conf – UBC13 polyubiquitination inhibitors, single-point retest, confirmation, biochemical, TR-FRET, single concentration; shares compounds with UBC13 polyUb; inhibition, % at 10 µM; 68% of 1,400 active; AID 488859, 2010; in the data active means inhibition above about 45%
# Apaf-1 inh conf2 – Apaf-1 inhibitors, single-dose retest, confirmation, biochemical, fluorescence, DEVD-Rh110, 20 µM | 25% of 1,800 active | reconstituted apoptosome, caspase-3 DEVD-Rh110 fluorescence | shares compounds with Apaf-1 inh | inhibition, % at 20 µM;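 active means mean inhibition of at least 40% at 20 µM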;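 further: plate controls were DMSO wells for no effect and DEVD-CHO caspase inhibitor control wells for full effect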
# Rh110 interf inh – Rh110 fluorescence interference by putative Apaf-1 inhibitors, confirmation, artefact control for Apaf-1 inhibitor project, biochemical, 20 µM | 1,800 tested, under 10 active | AID 504615, 2011 | shares compounds with Apaf-1 inh | activation (fluorescence interference), % at 20 µM | quenched caspase reaction;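 active means signal rise of 40% or more at 20 µM, treated as a fluorescence artifact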
# Apaf1 inh interf – fluorescence interference of Apaf-1 inhibitor hits, dose response, artefact control for Apaf-1 inhibitor project; shares compounds with Apaf-1 inh; fluorescence interference counterscreen, Apaf-1 assay format; IC50, µM; 460 tested, under 10 active
# PfG6PD confirm – PfG6PD inhibitors, hit retest, confirmation, biochemical, fluorescence intensity, single concentration; shares compounds with PfG6PD inh; recombinant PfGluPho, NADPH-diaphorase-resazurin fluorescence; inhibition, % at 20 µM; 34% of 2,400 active; AID 504753, 2011;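 active means inhibition of at least 50% at 20 µM in any single replicate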;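 further: 0% = DMSO with substrate and 100% = DMSO lacking glucose-6-phosphate substrate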
# Diaphorase 10uM – diaphorase inhibitors and chemical oxidizers, confirmation, counter-screen for P. falciparum G6PD inhibitor project, biochemical, fluorescence intensity, 10 µM NADPH; shares compounds with PfG6PD inh; diaphorase-coupled resazurin reduction, NADPH 10 uM; inhibition, % at 20 µM; 39% of 820 active; AID 504862, 2011;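 active means average inhibition reaching 50% or more with the compound at 20 µM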;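 further: resorufin red fluorescence formed as diaphorase reduces resazurin using NADPH; 0% = DMSO with enzyme and 100% = DMSO without enzyme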
# Diaph ctr 30uM – diaphorase inhibitors and chemical oxidizers, confirmation, counter-screen for P. falciparum G6PD inhibitor project, biochemical, fluorescence intensity, 30 µM NADPH; inhibition, % at 20 µM; Diaphorase/resazurin coupled assay, resorufin fluorescence; 29% of 820 active; shares compounds with PfG6PD inh; AID 504863, 2011;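 active means inhibition averaging 50% or more, tested at 20 µM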;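 further: 0% = DMSO with enzyme and 100% = DMSO wells lacking diaphorase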
# Numbers without * were called inactive; i = inactive; / = no result shown. Hits are enriched below; roughly 2.9% of the tested compounds scored in any of these assays. Unless noted, how the calls were made is not given here.
SMILES,Apaf-1 inh,ZTA counter,UBC13 polyUb,PfG6PD inh,M18AAP inhibitor,EBNA-1 inhibitor,Zta DNA confirm,EBNA1 counter,Casp3 UBC13 ctr,UBC13 conf,PfG6PD confirm,others
CCCCCCCCCCCCCCCC[N+](C)(C)CCN(Cc1ccc(OC)cc1)c1ncccn1,97.5*,34.8*,118.7*,64.4*,/,6.1,76.5*,3.4,-0.1,124.1*,13.8,Apaf-1 inh conf2=91.6*;Rh110 interf inh=30.3;Apaf1 inh interf=>100
CC1=NN(c2ccccc2)C(=O)C1N=Nc1ccc(C)cc1 (stereo unspecified),-9.2,1.8,-7.0,/,-6.7,3.2,/,/,/,/,/,
O=C1c2ccccc2-c2onc3ccc(NCc4ccco4)c1c23,69.3*,83.4*,i,73.7*,24.9,17.7,45.5*,14.9,/,/,25.3,Apaf-1 inh conf2=29.9;Rh110 interf inh=-50.4
C#CCOCCOCCOCCNc1nc(N2CCN(C(=O)CCCCCCCCCCNC(=O)[C@H](CCCCN)n3cc(CCO)nn3)CC2)nc(N2CCN(C(=O)CCCCCCCCCCNC(=O)[C@H](CCCCN)n3cc(C[C@@H](C)CC)nn3)CC2)n1,67.9*,54.9*,129.8*,77.0*,/,13.3,80.6*,7.3,/,/,11.8,
NC(=O)CSc1nnc(-c2ccccn2)n1N,-15.2,-1.9,4.4,3.0,-8.6,-1.7,/,/,/,/,/,
COc1ccc(OC)c(S(=O)(=O)N/N=C\c2c[nH]c3ccccc23)c1,11.6,/,1.8,-9.9,-10.2,/,/,/,/,/,/,
Nc1ccc2c(c1)C(=O)C(=O)c1ccccc1-2,97.5*,58.0*,-359.4,108.0*,11.7,-7.9,64.7*,-10.9,/,/,88.7*,Apaf-1 inh conf2=99.2*;Rh110 interf inh=2.2;Apaf1 inh interf=>100;Diaphorase 10uM=77.2*;Diaph ctr 30uM=90.0*
Nc1ccc(N2CCOCC2)c2nonc12,84.2*,54.9*,-49.4,38.6,17.3,-2.9,1.6,7.1,/,/,/,Apaf-1 inh conf2=32.8;Rh110 interf inh=-5.8
COC(=O)C1=C(C)N(Cc2ccccc2)C(=NCCc2c[nH]c3ccccc23)N[C@H]1c1cccc(F)c1,60.5*,/,61.9*,11.9,/,/,/,/,0.6,64.3*,/,Apaf-1 inh conf2=21.1;Rh110 interf inh=6.9
CCN1C(c2ccccc2)=C(c2ccccc2)S/C1=C\C=C1/SC(=S)N(C)C1=O,1.4,-5.3,3.0,11.3,-2.4,-11.4,/,/,/,/,/,
N#Cc1c(N2CCCC2)nc(N)c2c(N)nc(N3CCCC3)cc12,98.1*,59.9*,-41.1,106.8*,1.1,9.8,55.2*,-25.5,/,/,29.3,Apaf-1 inh conf2=99.0*;Rh110 interf inh=8.9;Apaf1 inh interf=>100
Cc1[nH]nc2ncc(C(=O)c3cc(F)ccc3O)cc12,-7.2,9.1,4.8,-14.6,5.2,-1.5,/,/,/,/,/,
Cc1ccc(-c2nc3ccccc3[nH]2)cc1NC(=O)c1ccco1,-0.9,-2.2,6.5,40.8,2.9,-3.5,/,/,/,/,/,
CN(Cc1ccccc1F)C(=O)c1cccc(NC(=O)CC2SC(N3CCCCC3)=NC2=O)c1 (stereo unspecified),/,/,/,-4.4,/,/,/,/,/,/,/,
CCOc1ccc(NC(=S)Nc2ccc3nsnc3c2)cc1,-13.7,66.9*,-1.6,63.8*,14.4,3.7,0.7,0.8,/,/,12.8,
C#CCOCCOCCOCCNc1nc(N2CCOCC2)nc(N2CCN(C(=O)CCCCCCCCCCNC(=O)[C@H](CO)n3cc(CCCSC)nn3)CC2)n1,25.2,2.7,2.2,-13.0,/,5.5,/,/,/,/,/,
COc1ccc(NC(=S)Nc2ccc3nsnc3c2)cc1,96.5*,38.1*,-48.2,89.0*,15.8,19.5,5.3,-2.0,/,/,-11.6,Apaf-1 inh conf2=97.3*;Rh110 interf inh=16.3;Apaf1 inh interf=>100
c1coc(-c2nnc(-c3ccco3)nn2)c1,84.3*,36.6*,11.9,48.7,53.8*,5.4,33.3*,-7.8,/,/,/,Apaf-1 inh conf2=58.4*;Rh110 interf inh=5.5;Apaf1 inh interf=>100
COC(=O)c1c(NC(C)=O)sc(C(=O)N2CCOCC2)c1C,-1.6,1.0,-1.3,-5.2,-13.6,-0.2,/,/,/,/,/,
COc1cc2cccc(OC)c(=O)c2c(O)c1OC,0.5,-3.3,-19.8,-8.9,2.3,-2.5,/,/,/,/,/,
O=S(=O)(/N=C(\c1ccc(Cl)cc1)N1CCOCC1)c1ccccc1,-3.4,1.9,17.9,-3.4,3.9,9.6,/,/,/,/,/,
C#CCOCCOCCOCCNc1nc(N2CCN(C(=O)[C@H]([C@@H](C)CC)n3cc([C@@H](N)CC(C)C)nn3)CC2)nc(N2CCN(C(=O)[C@H](Cc3cc4ccccc4[nH]3)n3cc([C@@H](N)Cc4ccc(O)cc4)nn3)CC2)n1,56.4*,4.1,73.7*,17.9,-14.2,5.0,/,/,2.3,65.9*,/,Apaf-1 inh conf2=6.6;Rh110 interf inh=-1.0
CC(C)Oc1ccc(/C=N/NC(=O)c2ccc(N(Cc3ccccc3)S(C)(=O)=O)cc2)cc1,10.6,-1.4,7.5,2.1,-7.1,5.1,/,/,/,/,/,
COc1cc(C)c2c(c1C=O)Oc1c(c(C)c(O)c3c1C(O)OC3=O)OC2=O (stereo unspecified),55.8*,66.6*,-21.8,1.8,19.7,-5.4,62.6*,11.3,/,/,/,Apaf-1 inh conf2=34.8;Rh110 interf inh=-3.3
COc1cc(CC(NC(C)=O)C(=O)NC2CCN(c3c4c(nc5ncnn35)CCC4)CC2)cc(OC)c1 (stereo unspecified),-4.0,11.2,8.0,/,-3.4,1.7,/,/,/,/,/,
C#CCOCCOCCOCCNc1nc(N2CCN(C(=O)CCCCCCCCCCNC(=O)[C@@H](CCC(=O)O)n3cc(CCCCCN)nn3)CC2)nc(N2CCN(C(=O)CCCCCCCCCCNC(=O)[C@H](CCCCN)n3cc(C[C@@H](C)CC)nn3)CC2)n1,71.7*,53.8*,120.2*,51.8,/,-2.5,-12.3,-2.6,-1.7,124.2*,/,Apaf-1 inh conf2=49.5*;Rh110 interf inh=6.7;Apaf1 inh interf=>100
C#CCOCCOCCOCCNc1nc(N2CCN(C(=O)CCCCCCCCCCNC(=O)Cn3cc(C[C@@H](C)O)nn3)CC2)nc(N2CCN(C(=O)CCCCCCCCCCNC(=O)[C@@H]([C@H](C)CC)n3cc(CCCCCN)nn3)CC2)n1,53.7*,-6.7,119.8*,56.4,/,-0.8,/,/,0.5,121.4*,/,Apaf-1 inh conf2=49.7*;Rh110 interf inh=13.2;Apaf1 inh interf=>100
